From ChEMBL document CHEMBL3351600, “Sulfur, selenium and tellurium pseudopeptides: synthesis and biological evaluation” (Bioorg Med Chem, 2014)

Tests used:
A-431 = experiment: Cytotoxicity against human A431 cells assessed as cell viability after 24 hrs incubation by MTT assay; format: functional, cell-based; details: A-431, 24 h
Summary of the method: (§1)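 Cell lines came from DSMZ; primary human fibroblasts served as non-cancer controls. Cells were grown in medium with 10% FCS, seeded at 50,000 cells/ml, and grown 2 days at 37 °C, 10% CO2. Serial dilutions were then added for 24 h. MTT (final 0.5 mg/ml) was added for 2 h. Formazan was pelleted, PBS-washed, dissolved in isopropanol/0.4% HCl and read at 590 nm. Two parallel experiments were run. IC50 was taken as the concentration giving 50% of untreated-control absorbance.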

Staphylococcus aureus = experiment: Antimicrobial activity against Staphylococcus aureus assessed as inhibition at 20 ug/6 mm disk after 1 to 2 days by agar diffusion assay; format: functional
Summary of the method: (§2)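 Standard agar diffusion: 6-mm paper disks loaded with 20 µg of compound were placed on inoculated plates. Inhibition-zone diameter (mm) was read after 1 and 2 days of growth.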

[1] = Growth inhibition of human HCC2998 cells after 48 hrs; format: functional; details: HCC 2998, 48 h
Summary of the method: (§3)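 NCI-60 human tumour cell line panel screen run at the US National Cancer Institute under its standard cytotoxicity protocol. It covers leukaemia, NSCLC, colon, CNS, melanoma, ovarian, renal, prostate and breast lines. An initial single-dose test was followed by five-dose testing with 48 h compound exposure.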

NCI-H23 = experiment: Growth inhibition of human NCI-H23 cells after 48 hrs; format: functional; details: NCI-H23, 48 h; summary of the method: as §3
[2] = Growth inhibition of human SF295 cells after 48 hrs; format: functional; details: SF-295, 48 h; summary of the method: as §3
MCF7 = experiment: Growth inhibition of human MCF7 cells after 48 hrs; format: functional; details: MCF7, 48 h; summary of the method: as §3
[3] = Cytotoxicity against human fibroblasts assessed as cell viability after 24 hrs incubation by MTT assay; format: cell-based; details: Fibroblast; summary of the method: as §1
[4] = Growth inhibition of human OVCAR5 cells after 48 hrs; format: functional; details: OVCAR-5, 48 h; summary of the method: as §3
SNB-75 = experiment: Growth inhibition of human SNB75 cells after 48 hrs; format: functional; details: SNB-75, 48 h
Summary of the method: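 Run by the NCI 58-cell-line screen under its standard cytotoxicity protocol. Compounds were first tested at a single dose, then at five doses. Cells were exposed to compound for 48 h.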

Candida albicans = experiment: Antimicrobial activity against Candida albicans assessed as inhibition at 20 ug/6 mm disk after 1 to 2 days by agar diffusion assay; format: functional; summary of the method: as §2
SF-268 = experiment: Growth inhibition of human SF268 cells after 48 hrs; format: functional; details: SF-268, 48 h; summary of the method: as §3
[5] = Growth inhibition of human MOLT4 cells after 48 hrs; format: functional; details: MOLT-4, 48 h; summary of the method: as §3
DU-145 = experiment: Growth inhibition of human DU145 cells after 48 hrs; format: functional; details: DU-145, 48 h; summary of the method: as §3
[6] = Growth inhibition of human OVCAR3 cells after 48 hrs; format: functional; details: OVCAR-3, 48 h; summary of the method: as §3
Pseudomonas aeruginosa = experiment: Antimicrobial activity against Pseudomonas aeruginosa assessed as inhibition at 20 ug/6 mm disk after 1 to 2 days by agar diffusion assay; format: functional; summary of the method: as §2
NCI-H460 = experiment: Growth inhibition of human NCI-H460 cells after 48 hrs; format: functional; details: NCI-H460, 48 h; summary of the method: as §3
SK-MEL-2 = experiment: Growth inhibition of human SK-MEL-2 cells after 48 hrs; format: functional; details: SK-MEL-2, 48 h; summary of the method: as §3
[7] = read-out: pLC50 (the source's name) (converted)

Q: With `CC1=C(SCCC(=O)OCC(=O)NCCC[Te]c2ccccc2)C(=O)c2ccccc2C1=O` as the compound, how does the IC50 (A-431) read?
A: The IC50 was 1 µM.

Q: What about the “diameter of the inhibition zone (DIZ)” value (Staphylococcus aureus) of the same compound?
A: The value was 13 mm.

Q: What about the GI50 [1] of the same compound?
A: The GI50 was 1.82 µM.

Q: What about the CC50 [1, 7] of the same compound?
A: Its CC50 is 13.5 µM.

Q: And the TGI ([1]; read-out: pTGI (converted))?
A: The TGI was 4.57 µM.

Q: What about the GI50 (NCI-H23) of the same compound?
A: The GI50 was 2.29 µM.

Q: What about the CC50 (NCI-H23; [7]) of the same compound?
A: The CC50 was 44.7 µM.

Q: And the TGI (NCI-H23; read-out: pTGI (converted))?
A: The TGI was 7.41 µM.

Q: What about the GI50 [2] of the same compound?
A: The GI50 was 1.7 µM.

Q: And the CC50 [2, 7]?
A: Its CC50 is > 100 µM.

Q: What about the TGI ([2]; read-out: pTGI (converted)) of the same compound?
A: The TGI was 6.31 µM.

Q: And the GI50 (MCF7)?
A: Its GI50 is 2.95 µM.

Q: What about the LC50 (concentration killing 50% of cells) (MCF7) of the same compound?
A: The LC50 (concentration killing 50% of cells) was 57.5 µM.

Q: And the TGI (MCF7; read-out: pTGI (converted))?
A: The TGI was 12.3 µM.

Q: And the IC50 [3]?
A: Its IC50 is 13 µM.

Q: What about the GI50 [4] of the same compound?
A: Its GI50 is 2.75 µM.

Q: What about the LC50 [4] of the same compound?
A: The LC50 was 38 µM.

Q: And the TGI ([4]; read-out: pTGI (converted))?
A: The TGI was 8.51 µM.

Q: And the GI50 (SNB-75)?
A: Its GI50 is 1.48 µM.

Q: What about the CC50 (SNB-75; [7]) of the same compound?
A: Its CC50 is 24.5 µM.

Q: What about the TGI (SNB-75; read-out: pTGI (converted)) of the same compound?
A: The TGI was 5.89 µM.

Q: And the “diameter of the inhibition zone (DIZ)” value (Candida albicans)?
A: The value was 0 mm.

Q: And the GI50 (SF-268)?
A: Its GI50 is 3.02 µM.

Q: What about the CC50 (SF-268; [7]) of the same compound?
A: Its CC50 is 37.2 µM.

Q: And the TGI (SF-268; read-out: pTGI (converted))?
A: The TGI was 9.55 µM.

Q: And the GI50 [5]?
A: Its GI50 is 3.16 µM.

Q: What about the CC50 [5, 7] of the same compound?
A: Its CC50 is > 100 µM.

Q: What about the TGI ([5]; read-out: pTGI (converted)) of the same compound?
A: The TGI was 9.77 µM.

Q: What about the GI50 (DU-145) of the same compound?
A: The GI50 was 3.31 µM.

Q: What about the LC50 (DU-145) of the same compound?
A: Its LC50 is 33.9 µM.

Q: What about the TGI (DU-145; read-out: pTGI (converted)) of the same compound?
A: Its TGI is 9.12 µM.

Q: What about the GI50 [6] of the same compound?
A: Its GI50 is 2.63 µM.

Q: And the CC50 [6, 7]?
A: The CC50 was 15.5 µM.

Q: What about the TGI ([6]; read-out: pTGI (converted)) of the same compound?
A: Its TGI is 5.5 µM.

Q: And the “diameter of the inhibition zone (DIZ)” value (Pseudomonas aeruginosa)?
A: The value was 12 mm.

Q: And the GI50 (NCI-H460)?
A: Its GI50 is 1.32 µM.

Q: What about the CC50 (NCI-H460; [7]) of the same compound?
A: Its CC50 is 51.3 µM.

Q: And the TGI (NCI-H460; read-out: pTGI (converted))?
A: Its TGI is 4.17 µM.

Q: What about the GI50 (SK-MEL-2) of the same compound?
A: The GI50 was 2.09 µM.

Q: What about the CC50 (SK-MEL-2; [7]) of the same compound?
A: Its CC50 is 12.9 µM.

Q: And the TGI (SK-MEL-2; read-out: pTGI (converted))?
A: Its TGI is 4.79 µM.
